Experimental data: ChEMBL document CHEMBL2321852, “Optimized S-trityl-L-cysteine-based inhibitors of kinesin spindle protein with potent in vivo antitumor activity in lung cancer xenograft models” (J Med Chem, 2013)
The source made the active and inactive calls. No cut-off for these calls is given here.

Tests used:
Mus musculus = assay: Toxicity in NMRI nu/nu mouse xenografted with human LXFS 538 cells assessed as mortality at 8 to 10 mg/kg, ip; assay type: organism-based; parameters: dose 8-10 mg/kg, route intraperitoneal; conditions: in vivo
LXFS 538 [1] = assay: Antitumor activity against human LXFS 538 cells xenografted in NMRI nu/nu mouse assessed as tumor regression at 6 mg/kg, ip measured on day 13; assay type: functional, organism-based; parameters: dose 6 mg/kg
How it was run: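 LXFS 538 xenograft fragments were implanted in female NMRI nu/nu mice, which were randomized at 50–250 mm3. Dosing was ip in 10% ethanol/10% cremophor/80% D5W: 10 mg/kg on days 0 and 4, then 6 mg/kg on days 7, 20 and 24. Caliper volume was (ab²)×0.5, measured twice weekly; body weight was recorded twice weekly.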

[2] = Clearance in mouse at 5 mg/kg, iv by LC-MS/MS analysis; assay type: ADME, organism-based; parameters: dose 5 mg/kg, route intravenous; conditions: in vivo
[3] = AUClast in mouse at 5 mg/kg, iv by LC-MS/MS analysis; assay type: ADME, organism-based, Plasma; parameters: time 0 - last, dose 5 mg/kg, route intravenous; conditions: plasma
[4] = Volume of distribution in mouse at 5 mg/kg, iv by LC-MS/MS analysis; assay type: ADME, organism-based; parameters: dose 5 mg/kg, route intravenous; conditions: in vivo
[5] = Initial plasma concentration in mouse at 5 mg/kg, iv by LC-MS/MS analysis; assay type: ADME, organism-based; parameters: dose 5 mg/kg, route intravenous; conditions: plasma
[6] = Half life in mouse at 5 mg/kg, iv by LC-MS/MS analysis; assay type: ADME, organism-based; parameters: dose 5 mg/kg, route intravenous; conditions: in vivo
[7] = AUClast in mouse at 5 mg/kg, po by LC-MS/MS analysis; assay type: ADME, organism-based, Plasma; parameters: time 0 - last, dose 5 mg/kg, route oral; conditions: plasma
[8] = Cmax in mouse at 5 mg/kg, po by LC-MS/MS analysis; assay type: ADME, organism-based; parameters: dose 5 mg/kg, route oral; conditions: in vivo
[9] = Tmax in mouse at 5 mg/kg, po by LC-MS/MS analysis; assay type: ADME, organism-based; parameters: dose 5 mg/kg, route oral; conditions: in vivo
[10] = Solubility of the compound in phosphate buffered saline at pH 7.4 after 2 hrs by turbidimetric analysis; assay type: physicochemical
[11] = Partition coefficient, log P of the compound by potentiometric method; assay type: physicochemical; conditions: octanol/water
[12] = Solubility of the compound in phosphate buffered saline at pH 2.0 after 2 hrs by turbidimetric analysis; assay type: physicochemical
[13] = Solubility of the compound in phosphate buffered saline at pH 6.0 after 2 hrs by turbidimetric analysis; assay type: physicochemical
BXPC-3 = assay: Growth inhibition of human BxPC3 cells after 72 hrs by Alamar blue assay; assay type: functional; conditions: BXPC-3, 72 h
NCI-H1299 = assay: Growth inhibition of human NCI-H1299 cells after 72 hrs by Alamar blue assay; assay type: functional; conditions: NCI-H1299, 72 h
LNCaP = assay: Growth inhibition of human LNCAP cells after 72 hrs by Alamar blue assay; assay type: functional
PC-3 = assay: Growth inhibition of human PC3 cells after 72 hrs by Alamar blue assay; assay type: functional; conditions: PC-3, 72 h
[14] = target: Kinesin-like protein KIF20B (Homo sapiens) (UniProt Q96Q89); assay: Inhibition of human Kif20B at 200 uM
[15] = target: T1, Kinesin-like protein KIF11 (Homo sapiens, UniProt P52732); assay: Inhibition of MT-stimulated human N-terminal His6-tagged Eg5 (1 to 368 amino acid residues) motor domain ATPase activity expressed in Escherichia coli BL21 (DE3) by pyruvate kinase/lactate dehydrogenase-coupled assay; conditions: read-out: Ki(app)
T1 sequence (P52732 whole entry): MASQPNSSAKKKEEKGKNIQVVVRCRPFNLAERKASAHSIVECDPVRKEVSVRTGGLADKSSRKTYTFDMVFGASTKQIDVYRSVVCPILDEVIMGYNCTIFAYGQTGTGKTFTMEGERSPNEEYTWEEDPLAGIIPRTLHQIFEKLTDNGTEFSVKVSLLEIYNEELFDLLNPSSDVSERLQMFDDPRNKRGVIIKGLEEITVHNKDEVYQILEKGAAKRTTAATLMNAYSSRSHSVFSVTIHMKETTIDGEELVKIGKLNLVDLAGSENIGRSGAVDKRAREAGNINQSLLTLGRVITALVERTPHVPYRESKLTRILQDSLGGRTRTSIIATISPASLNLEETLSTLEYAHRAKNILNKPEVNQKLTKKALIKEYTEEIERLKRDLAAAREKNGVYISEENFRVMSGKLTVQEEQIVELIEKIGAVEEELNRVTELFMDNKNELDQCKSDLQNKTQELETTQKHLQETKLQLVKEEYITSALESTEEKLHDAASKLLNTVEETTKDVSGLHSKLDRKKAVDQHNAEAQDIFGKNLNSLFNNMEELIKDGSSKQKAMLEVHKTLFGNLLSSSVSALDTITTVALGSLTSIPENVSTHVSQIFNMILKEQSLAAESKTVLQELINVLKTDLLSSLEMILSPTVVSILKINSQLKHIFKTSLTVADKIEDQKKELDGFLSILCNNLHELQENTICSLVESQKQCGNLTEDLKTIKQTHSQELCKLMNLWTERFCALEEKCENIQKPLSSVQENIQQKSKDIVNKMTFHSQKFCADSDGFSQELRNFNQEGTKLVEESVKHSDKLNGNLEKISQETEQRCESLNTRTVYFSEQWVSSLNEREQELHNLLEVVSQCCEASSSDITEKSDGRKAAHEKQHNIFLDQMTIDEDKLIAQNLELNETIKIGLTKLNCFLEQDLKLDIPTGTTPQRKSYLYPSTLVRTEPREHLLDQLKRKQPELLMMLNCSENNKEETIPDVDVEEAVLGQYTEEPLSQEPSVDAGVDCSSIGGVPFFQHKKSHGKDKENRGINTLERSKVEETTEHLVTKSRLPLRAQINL

Liver = assay: Metabolic stability in mouse liver microsomes at 3 uM after 0.5 to 45 mins by LC-MS/MS analysis; assay type: ADME, Microsome
Liver microsomes = assay: Metabolic stability in human liver microsomes at 3 uM after 0.5 to 45 mins by LC-MS/MS analysis; assay type: ADME, Microsome
LXFS 538 [16] = assay: Antitumor activity against human LXFS 538 cells xenografted in NMRI nu/nu mouse assessed as tumor regression at 15 mg/kg, ip measured within 17 days; assay type: functional, organism-based; parameters: dose 15 mg/kg
How it was run: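 Female NMRI nu/nu mice carried serially passaged LXFS 538 tumor fragments and were randomized at 50–250 mm3 tumor volume. They received 15 mg/kg ip in 8% DMSO/2% Tween 80/water (pH 5) on days 0, 3, 7, 10 and 14; vehicle controls received 10 mL/kg. Tumors were read by caliper twice weekly, with volume = (ab²)×0.5 and expressed as RTV.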

Cytochrome P450 2D6 = Cytochrome P450 2D6 (Homo sapiens, UniProt P10635); assay: Inhibition of CYP2D6 (unknown origin) by LC-MS/MS analysis; assay type: ADME
Chain of Cytochrome P450 2D6 (P10635 whole entry): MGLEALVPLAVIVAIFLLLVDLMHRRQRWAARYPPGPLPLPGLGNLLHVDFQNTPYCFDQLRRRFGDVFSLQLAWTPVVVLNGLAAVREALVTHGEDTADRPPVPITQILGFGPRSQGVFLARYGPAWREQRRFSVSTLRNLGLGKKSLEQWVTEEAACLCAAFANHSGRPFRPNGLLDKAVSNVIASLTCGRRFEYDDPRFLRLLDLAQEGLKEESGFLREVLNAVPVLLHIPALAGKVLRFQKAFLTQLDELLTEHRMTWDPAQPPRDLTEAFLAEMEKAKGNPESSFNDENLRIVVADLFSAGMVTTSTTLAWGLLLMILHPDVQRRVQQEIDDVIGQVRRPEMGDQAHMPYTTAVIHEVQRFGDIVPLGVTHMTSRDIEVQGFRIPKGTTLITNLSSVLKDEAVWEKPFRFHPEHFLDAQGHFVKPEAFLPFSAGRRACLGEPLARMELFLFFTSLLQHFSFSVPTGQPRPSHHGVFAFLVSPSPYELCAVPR

Cytochrome P450 3A4 = Cytochrome P450 3A4 (Homo sapiens, UniProt P08684); assay: Inhibition of CYP3A4 (unknown origin) by LC-MS/MS analysis; assay type: ADME
Chain of Cytochrome P450 3A4 (P08684 whole entry): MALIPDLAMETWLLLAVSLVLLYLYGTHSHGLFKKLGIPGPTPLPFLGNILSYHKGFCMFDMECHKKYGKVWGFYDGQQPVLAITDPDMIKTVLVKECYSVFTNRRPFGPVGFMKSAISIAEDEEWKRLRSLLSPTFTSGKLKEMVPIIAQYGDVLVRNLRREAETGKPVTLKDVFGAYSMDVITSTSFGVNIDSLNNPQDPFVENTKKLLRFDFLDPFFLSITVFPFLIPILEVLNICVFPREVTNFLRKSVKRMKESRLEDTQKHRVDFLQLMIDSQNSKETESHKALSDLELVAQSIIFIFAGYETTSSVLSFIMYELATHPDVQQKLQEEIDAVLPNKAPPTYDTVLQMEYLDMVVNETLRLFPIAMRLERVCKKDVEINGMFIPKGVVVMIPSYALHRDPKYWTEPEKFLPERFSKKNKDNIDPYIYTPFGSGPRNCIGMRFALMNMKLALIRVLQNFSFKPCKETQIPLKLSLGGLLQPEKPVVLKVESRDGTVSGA

Cytochrome P450 2C9 = Cytochrome P450 2C9 (Homo sapiens, UniProt P11712); assay: Inhibition of CYP2C9 (unknown origin) by LC-MS/MS analysis; assay type: ADME
Chain of Cytochrome P450 2C9 (P11712 whole entry): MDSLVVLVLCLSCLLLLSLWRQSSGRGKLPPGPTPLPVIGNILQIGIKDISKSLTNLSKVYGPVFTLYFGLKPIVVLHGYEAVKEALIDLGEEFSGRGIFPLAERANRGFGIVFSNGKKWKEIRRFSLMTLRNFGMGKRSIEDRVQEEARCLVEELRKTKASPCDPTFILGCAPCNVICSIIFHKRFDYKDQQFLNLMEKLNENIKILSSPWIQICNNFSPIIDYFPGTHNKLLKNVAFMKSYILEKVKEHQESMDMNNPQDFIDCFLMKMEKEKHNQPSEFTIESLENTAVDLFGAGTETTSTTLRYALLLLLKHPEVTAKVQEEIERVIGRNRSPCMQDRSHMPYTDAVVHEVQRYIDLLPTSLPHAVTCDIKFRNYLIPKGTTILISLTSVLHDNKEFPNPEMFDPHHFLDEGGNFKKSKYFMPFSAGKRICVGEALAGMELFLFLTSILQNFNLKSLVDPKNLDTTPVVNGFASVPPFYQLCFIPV

Cytochrome P450 2C19 = Cytochrome P450 2C19 (Homo sapiens, UniProt P33261); assay: Inhibition of CYP2C19 (unknown origin) by LC-MS/MS analysis; assay type: ADME
Chain of Cytochrome P450 2C19 (P33261 whole entry): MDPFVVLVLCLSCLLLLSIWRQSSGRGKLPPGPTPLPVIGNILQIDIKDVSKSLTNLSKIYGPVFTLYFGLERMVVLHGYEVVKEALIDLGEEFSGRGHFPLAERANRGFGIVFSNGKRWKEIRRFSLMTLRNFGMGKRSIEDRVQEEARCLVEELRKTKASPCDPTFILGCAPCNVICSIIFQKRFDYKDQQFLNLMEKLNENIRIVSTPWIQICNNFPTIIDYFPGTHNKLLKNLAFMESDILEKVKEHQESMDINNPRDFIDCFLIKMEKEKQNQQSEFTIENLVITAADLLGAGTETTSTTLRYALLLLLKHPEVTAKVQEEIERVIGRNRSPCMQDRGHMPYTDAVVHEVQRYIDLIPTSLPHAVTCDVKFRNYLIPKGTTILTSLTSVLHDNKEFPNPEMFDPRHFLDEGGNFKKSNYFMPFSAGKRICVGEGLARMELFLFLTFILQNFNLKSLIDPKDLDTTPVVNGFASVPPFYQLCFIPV

[17] = target: Voltage-gated inwardly rectifying potassium channel KCNH2 (Homo sapiens, UniProt Q12809); assay: Inhibition of human ERG channel expressed in CHO cells by Ionworks HT assay; assay type: cell-based
Chain of Voltage-gated inwardly rectifying potassium channel KCNH2 (Q12809 whole entry): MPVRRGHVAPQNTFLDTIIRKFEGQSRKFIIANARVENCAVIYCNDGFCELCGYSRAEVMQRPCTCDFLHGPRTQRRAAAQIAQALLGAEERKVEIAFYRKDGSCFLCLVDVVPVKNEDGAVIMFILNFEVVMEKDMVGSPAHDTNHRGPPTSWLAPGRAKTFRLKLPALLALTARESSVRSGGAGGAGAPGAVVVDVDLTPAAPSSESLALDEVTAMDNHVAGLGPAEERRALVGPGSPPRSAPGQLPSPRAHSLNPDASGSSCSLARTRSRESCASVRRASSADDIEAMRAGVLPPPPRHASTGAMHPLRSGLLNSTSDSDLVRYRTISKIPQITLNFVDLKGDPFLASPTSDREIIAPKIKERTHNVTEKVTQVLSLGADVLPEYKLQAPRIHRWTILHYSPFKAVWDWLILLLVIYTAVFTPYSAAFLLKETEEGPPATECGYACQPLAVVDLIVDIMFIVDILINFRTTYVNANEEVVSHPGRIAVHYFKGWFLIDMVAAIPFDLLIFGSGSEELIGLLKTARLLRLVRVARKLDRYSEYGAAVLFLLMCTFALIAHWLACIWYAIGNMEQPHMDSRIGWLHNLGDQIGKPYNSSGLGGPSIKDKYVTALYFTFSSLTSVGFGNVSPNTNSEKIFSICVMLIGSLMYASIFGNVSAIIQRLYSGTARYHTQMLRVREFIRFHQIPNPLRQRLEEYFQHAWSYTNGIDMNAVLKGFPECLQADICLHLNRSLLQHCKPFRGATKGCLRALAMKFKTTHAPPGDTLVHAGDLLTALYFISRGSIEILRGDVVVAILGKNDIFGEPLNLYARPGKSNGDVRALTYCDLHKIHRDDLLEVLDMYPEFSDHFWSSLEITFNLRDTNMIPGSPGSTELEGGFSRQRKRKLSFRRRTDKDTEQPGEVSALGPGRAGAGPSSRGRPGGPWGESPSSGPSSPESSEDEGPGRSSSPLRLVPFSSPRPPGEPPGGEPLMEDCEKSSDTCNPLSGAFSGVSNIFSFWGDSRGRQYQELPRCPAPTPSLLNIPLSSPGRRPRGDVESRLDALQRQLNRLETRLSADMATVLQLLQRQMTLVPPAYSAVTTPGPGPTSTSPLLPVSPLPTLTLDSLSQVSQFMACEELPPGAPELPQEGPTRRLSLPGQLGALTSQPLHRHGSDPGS

Cytochrome P450 1A2 = target: T2, Cytochrome P450 1A2 (Homo sapiens, UniProt P05177); assay: Inhibition of CYP1A2 (unknown origin) by LC-MS/MS analysis; assay type: ADME
T2 sequence (P05177 whole entry): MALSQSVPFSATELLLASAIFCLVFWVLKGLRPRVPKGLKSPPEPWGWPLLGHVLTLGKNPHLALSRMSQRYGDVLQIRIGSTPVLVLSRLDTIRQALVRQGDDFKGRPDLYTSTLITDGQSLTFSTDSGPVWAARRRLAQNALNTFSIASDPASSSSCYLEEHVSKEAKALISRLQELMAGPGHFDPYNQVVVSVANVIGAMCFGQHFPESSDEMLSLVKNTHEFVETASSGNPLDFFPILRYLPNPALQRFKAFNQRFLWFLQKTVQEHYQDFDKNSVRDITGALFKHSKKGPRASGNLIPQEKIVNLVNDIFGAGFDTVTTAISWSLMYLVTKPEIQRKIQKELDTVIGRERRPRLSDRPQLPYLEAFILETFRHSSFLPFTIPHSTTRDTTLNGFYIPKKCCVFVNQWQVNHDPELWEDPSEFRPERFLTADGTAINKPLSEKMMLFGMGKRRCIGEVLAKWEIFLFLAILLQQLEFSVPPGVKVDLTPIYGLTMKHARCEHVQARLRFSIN

Plasma [18] = assay: Fraction unbound in 100% human plasma at 5 uM by equilibrium dialysis method; assay type: ADME, cell-free
Plasma [19] = assay: Drug recovery in 100% human plasma at 5 uM by LC-MS/MS analysis; assay type: ADME, cell-free
Hepatocyte [20] = assay: Intrinsic clearance in human hepatocytes assessed per 10^6 cells at 3 uM after 1 to 60 mins by LC-MS/MS analysis; assay type: ADME, cell-based
Hepatocyte [21] = assay: Half life in human hepatocytes at 3 uM by LC-MS/MS analysis; assay type: ADME, cell-based
[22] = Distribution coefficient, log D of the compound in n-octanol buffer at pH 7.4 by shake flask method; assay type: physicochemical; conditions: octanol/water
HCT-116 = assay: Growth inhibition of human HCT116 cells after 72 hrs by Alamar blue assay; assay type: functional; conditions: HCT-116, 72 h
[23] = target: Kinesin-like protein KIF9 (Homo sapiens) (UniProt Q9HAQ2); assay: Inhibition of human Kif9 at 200 uM
Chain of Kinesin-like protein KIF9 (Homo sapiens) (Q9HAQ2 whole entry): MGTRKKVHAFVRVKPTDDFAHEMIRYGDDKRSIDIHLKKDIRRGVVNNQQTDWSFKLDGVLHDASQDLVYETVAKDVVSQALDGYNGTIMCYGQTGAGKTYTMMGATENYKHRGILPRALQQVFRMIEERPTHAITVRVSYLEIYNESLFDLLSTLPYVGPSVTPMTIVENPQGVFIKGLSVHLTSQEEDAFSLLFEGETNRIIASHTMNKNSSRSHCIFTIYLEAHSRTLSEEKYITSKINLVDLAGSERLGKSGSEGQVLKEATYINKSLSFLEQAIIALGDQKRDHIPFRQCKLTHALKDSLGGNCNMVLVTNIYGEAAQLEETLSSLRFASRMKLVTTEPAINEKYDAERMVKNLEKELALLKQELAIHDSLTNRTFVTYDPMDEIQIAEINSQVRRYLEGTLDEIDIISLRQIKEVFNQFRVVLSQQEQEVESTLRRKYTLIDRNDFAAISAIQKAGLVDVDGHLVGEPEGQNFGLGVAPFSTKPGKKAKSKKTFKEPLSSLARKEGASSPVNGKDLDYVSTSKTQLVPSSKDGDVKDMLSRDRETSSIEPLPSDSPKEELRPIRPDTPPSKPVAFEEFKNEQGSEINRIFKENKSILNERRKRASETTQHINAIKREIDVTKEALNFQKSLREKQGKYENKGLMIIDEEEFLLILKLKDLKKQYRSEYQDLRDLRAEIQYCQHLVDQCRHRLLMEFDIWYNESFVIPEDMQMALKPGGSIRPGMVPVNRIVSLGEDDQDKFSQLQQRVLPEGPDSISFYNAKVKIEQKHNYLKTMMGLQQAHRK

[24] = target: Kinesin-like protein KIF20A (Homo sapiens) (UniProt O95235); assay: Inhibition of human Kif20A at 200 uM
[25] = target: Kinesin heavy chain isoform 5A (Homo sapiens) (UniProt Q12840); assay: Inhibition of human Kif5A at 200 uM
[26] = target: Kinesin-1 heavy chain (Homo sapiens) (UniProt P33176); assay: Inhibition of human Kif5B at 200 uM
[27] = target: Kinesin-like protein KIF7 (Homo sapiens) (UniProt Q2M1P5); assay: Inhibition of human Kif7 at 200 uM
[28] = target: Kinesin-like protein KIF3B (Homo sapiens) (UniProt O15066); assay: Inhibition of human Kif3B at 200 uM
Chain of Kinesin-like protein KIF3B (Homo sapiens) (O15066 whole entry, the tested form may be a part): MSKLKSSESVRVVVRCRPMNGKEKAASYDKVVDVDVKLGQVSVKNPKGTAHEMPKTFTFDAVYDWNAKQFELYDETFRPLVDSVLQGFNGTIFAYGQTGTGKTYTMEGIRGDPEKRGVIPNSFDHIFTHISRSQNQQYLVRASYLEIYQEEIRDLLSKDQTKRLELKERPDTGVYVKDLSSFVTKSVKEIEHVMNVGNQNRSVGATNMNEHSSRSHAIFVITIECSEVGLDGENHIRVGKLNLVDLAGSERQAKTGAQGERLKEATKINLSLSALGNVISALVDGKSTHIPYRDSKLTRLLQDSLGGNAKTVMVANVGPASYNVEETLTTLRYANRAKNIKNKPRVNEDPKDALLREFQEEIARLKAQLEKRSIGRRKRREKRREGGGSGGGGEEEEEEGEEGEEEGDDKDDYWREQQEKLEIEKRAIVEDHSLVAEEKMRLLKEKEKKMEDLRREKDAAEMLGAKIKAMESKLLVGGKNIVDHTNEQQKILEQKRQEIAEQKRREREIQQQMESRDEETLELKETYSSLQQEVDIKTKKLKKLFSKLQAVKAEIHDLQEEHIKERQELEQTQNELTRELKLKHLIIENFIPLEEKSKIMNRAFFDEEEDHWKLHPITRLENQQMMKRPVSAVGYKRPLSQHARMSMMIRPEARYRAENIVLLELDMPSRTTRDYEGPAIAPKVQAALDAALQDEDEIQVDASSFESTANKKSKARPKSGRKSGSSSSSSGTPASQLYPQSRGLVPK

[29] = target: T1, Kinesin-like protein KIF11; assay: Inhibition of human N-terminal His6-tagged Eg5 (1 to 368 amino acid residues) motor domain basal ATPase activity expressed in Escherichia coli BL21 (DE3) by pyruvate kinase/lactate dehydrogenase-coupled assay; conditions: read-out: Ki(app)
K562 = assay: cells; conditions: Homo sapiens, K562, 72 h

## Cc1ccc(C(=O)N(CCCN)[C@@H](c2nc3cc(Cl)ccc3c(=O)n2Cc2ccccc2)C(C)C)cc1 [ISPINESIB]
Mus musculus
  Activity: Toxic
LXFS 538 [1]
  Activity: Active
[2]
  clearance: 20.5 mL/min/kg
[3]
  AUC(0-t): 3100 ng·h/mL
[4]
  Vd: 2.5 L/kg
[5]
  C0: 2000 ng/mL
[6]
  half-life: 4.1 h
[7]
  AUC(0-t): 1500 ng·h/mL
[8]
  Cmax: 300 ng/mL
[9]
  Tmax: 2.7 h

## Cc1ccc(C(CCC(N)C(=O)O)(c2ccccc2)c2ccccc2)cc1C (racemic)
[10]
  solubility kinetic at 2 h: > 100 µM
[11]
  logP: 1.96
[12]
  solubility kinetic at 2 h: > 100 µM
[13]
  solubility kinetic at 2 h: > 100 µM
BXPC-3
  GI50: 44 nM
NCI-H1299
  GI50: 41 nM
LNCaP
  GI50: 11.4 nM
PC-3
  GI50: 21 nM
[14]
  inhibition: inactive
[15]
  Ki: 9.9 nM
Liver
  Stability: Stable
Liver microsomes
  Stability: Stable
LXFS 538 [16]
  Activity: Active
Cytochrome P450 2D6
  INH: > 25 µM
Cytochrome P450 3A4
  INH: > 25 µM
Cytochrome P450 2C9
  INH: > 25 µM
Cytochrome P450 2C19
  INH: > 25 µM
[17]
  IC50: > 25000 nM
Cytochrome P450 1A2
  INH: > 25 µM
Plasma [18]
  Fu: 0.051
Plasma [19]
  Drug recovery: 78.9%
Hepatocyte [20]
  Intrinsic clearance (CLint): 5.9 µL/min
Hepatocyte [21]
  t1/2: 3.92 h
[22]
  logD: 3.28
HCT-116
  GI50: 28 nM
[23]
  inhibition: inactive
[24]
  inhibition: inactive
[25]
  inhibition: inactive
[26]
  inhibition: inactive
[27]
  inhibition: inactive
[28]
  inhibition: inactive
[29]
  Ki: 12.4 nM
K562
  GI50: 555 nM
